Laboratory results as given in ChEMBL document CHEMBL5724801, “EUbOPEN Chemogenomics Library - Multiplex” (2024).
Values joined by “and” are separate entries in the source; they are usually repeats but may differ in a detail not shown here. Equal values may be shown once.

Test system: U2OS
Experiment: Multiplex assay against U2OS
Type: toxicity, cell-based
Conditions: human
In short: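 At seeding, live cells were stained with Hoechst33342, BioTracker Green Microtubule Cytoskeleton Dye, MitoTracker Red and Annexin V Alexa Fluor 680. After compound addition they were imaged on a CQ1 microscope at 37°C and 5% CO2, and CellPathfinder machine-learning gating sorted them into Hoechst high-intensity objects or normal cells, with normal cells further split into healthy, pyknosed or fragmented nuclei and pyknosed cells into mitotic or apoptotic. Tubulin, mitochondrial-mass and membrane-permeability phenotypes are given as per cents of cells with healthy nuclei.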

[1] = 12 h, 1 µM, compound concentration 1 uM
[2] = 12 h, 10 µM, compound concentration 10 uM
[3] = 24 h, 1 µM, compound concentration 1 uM
[4] = 24 h, 10 µM, compound concentration 10 uM
[5] = 48 h, 1 µM, compound concentration 1 uM
[6] = 48 h, 10 µM, compound concentration 10 uM

Cc1noc(C)c1-c1cnc2c(-c3ccc(C(=O)O)cc3)cn([C@@H](C)c3ccccn3)c2c1 [PLX-51107]
Population Apoptotic (%) [1]: 28.33% and 48.15% | Population Fragmented Nuclei (%) [1]: 2.1% and 1.04% | Population Healthy Nuclei (%) [1]: 85.32% and 84.97% | Population Hoechst High Intensity Objects (%) [1]: 0% | Population Membrane Permeable-Phenotype (%) [1]: 0.25% and 4.88% | Population Mitochondria Different-Phenotype (%) [1]: 0% and 5.49% | Population Mitotic Cells (%) [1]: 71.67% and 51.85% | Population Normal (%) [1]: 100% | Population Pyknosed Nuclei (%) [1]: 12.58% and 13.99% | Population Tubulin-Different-Phenotype (%) [1]: 0.74% and 3.05% | Total Cell Count [1]: 477 and 193 | Population Apoptotic (%) [2]: 30.77% and 33.33% | Population Fragmented Nuclei (%) [2]: 2.92% and 1.9% | Population Healthy Nuclei (%) [2]: 82.47% and 82.91% | Population Hoechst High Intensity Objects (%) [2]: 0% | Population Membrane Permeable-Phenotype (%) [2]: 1.36% and 3.05% | Population Mitochondria Different-Phenotype (%) [2]: 0.27% and 7.63% | Population Mitotic Cells (%) [2]: 69.23% and 66.67% | Population Normal (%) [2]: 100% | Population Pyknosed Nuclei (%) [2]: 14.61% and 15.19% | Population Tubulin-Different-Phenotype (%) [2]: 1.36% and 1.53% | Total Cell Count [2]: 445 and 158 | Population Apoptotic (%) [3]: 32.76% and 59.26% | Population Fragmented Nuclei (%) [3]: 3.22% and 5.11% | Population Healthy Nuclei (%) [3]: 87.88% and 85.04% | Population Hoechst High Intensity Objects (%) [3]: 0% | Population Membrane Permeable-Phenotype (%) [3]: 0.52% and 4.29% | Population Mitochondria Different-Phenotype (%) [3]: 0.35% and 3.86% | Population Mitotic Cells (%) [3]: 67.24% and 40.74% | Population Normal (%) [3]: 100% | Population Pyknosed Nuclei (%) [3]: 8.9% and 9.85% | Population Tubulin-Different-Phenotype (%) [3]: 0.52% and 2.15% | Total Cell Count [3]: 652 and 274 | Population Apoptotic (%) [4]: 43.37% and 43.48% | Population Fragmented Nuclei (%) [4]: 5.51% and 6.04% | Population Healthy Nuclei (%) [4]: 79.23% and 81.32% | Population Hoechst High Intensity Objects (%) [4]: 0% | Population Membrane Permeable-Phenotype (%) [4]: 0.93% and 2.7% | Population Mitochondria Different-Phenotype (%) [4]: 0% and 4.73% | Population Mitotic Cells (%) [4]: 56.63% and 56.52% | Population Normal (%) [4]: 100% | Population Pyknosed Nuclei (%) [4]: 15.26% and 12.64% | Population Tubulin-Different-Phenotype (%) [4]: 0.46% and 0.68% | Total Cell Count [4]: 544 and 182 | Population Apoptotic (%) [5]: 51.49% and 72.73% | Population Fragmented Nuclei (%) [5]: 10.29% and 4.03% | Population Healthy Nuclei (%) [5]: 80.83% and 86.62% | Population Hoechst High Intensity Objects (%) [5]: 0% | Population Membrane Permeable-Phenotype (%) [5]: 0.44% and 2.21% | Population Mitochondria Different-Phenotype (%) [5]: 0.11% and 1.47% | Population Mitotic Cells (%) [5]: 48.51% and 27.27% | Population Normal (%) [5]: 100% | Population Pyknosed Nuclei (%) [5]: 8.88% and 9.34% | Population Tubulin-Different-Phenotype (%) [5]: 0.44% and 1.47% | Total Cell Count [5]: 1137 and 471 | Population Apoptotic (%) [6]: 58.54% and 60.87% | Population Fragmented Nuclei (%) [6]: 17.75% and 9.91% | Population Healthy Nuclei (%) [6]: 65.96% and 70.26% | Population Hoechst High Intensity Objects (%) [6]: 0% | Population Membrane Permeable-Phenotype (%) [6]: 0.6% and 1.84% | Population Mitochondria Different-Phenotype (%) [6]: 0% and 2.45% | Population Mitotic Cells (%) [6]: 41.46% and 39.13% | Population Normal (%) [6]: 100% | Population Pyknosed Nuclei (%) [6]: 16.29% and 19.83% | Population Tubulin-Different-Phenotype (%) [6]: 1.2% and 0.61%

CC(C)(C)c1ccc(CSc2cnn(C(C)(C)C)c(=O)c2Cl)cc1 [PYRIDABEN]
Population Apoptotic (%) [1]: 79% and 63% | Population Fragmented Nuclei (%) [1]: 28% and 11% | Population Healthy Nuclei (%) [1]: 61% and 81% | Population Hoechst High Intensity Objects (%) [1]: 3% and 0% | Population Membrane Permeable-Phenotype (%) [1]: 3% and 4% | Population Mitochondria Different-Phenotype (%) [1]: 1% | Population Mitotic Cells (%) [1]: 20% and 36% | Population Normal (%) [1]: 97% and 99% | Population Pyknosed Nuclei (%) [1]: 9% and 7% | Population Tubulin-Different-Phenotype (%) [1]: 2% and 3% | Total Cell Count [1]: 267 and 152 | Population Apoptotic (%) [2]: 83% and 87% | Population Fragmented Nuclei (%) [2]: 28% and 15% | Population Healthy Nuclei (%) [2]: 57% and 73% | Population Hoechst High Intensity Objects (%) [2]: 1% and 0% | Population Membrane Permeable-Phenotype (%) [2]: 5% | Population Mitochondria Different-Phenotype (%) [2]: 5% and 2% | Population Mitotic Cells (%) [2]: 16% and 12% | Population Normal (%) [2]: 98% and 100% | Population Pyknosed Nuclei (%) [2]: 14% and 11% | Population Tubulin-Different-Phenotype (%) [2]: 3% and 2% | Total Cell Count [2]: 209 and 141 | Population Apoptotic (%) [3]: 83% and 100% | Population Fragmented Nuclei (%) [3]: 28% and 19% | Population Healthy Nuclei (%) [3]: 58% and 75% | Population Hoechst High Intensity Objects (%) [3]: 1% and 2% | Population Membrane Permeable-Phenotype (%) [3]: 4% and 3% | Population Mitochondria Different-Phenotype (%) [3]: 1% | Population Mitotic Cells (%) [3]: 16% and 0% | Population Normal (%) [3]: 98% and 97% | Population Pyknosed Nuclei (%) [3]: 13% and 5% | Population Tubulin-Different-Phenotype (%) [3]: 1% | Total Cell Count [3]: 286 and 186 | Population Apoptotic (%) [4]: 80% | Population Fragmented Nuclei (%) [4]: 22% and 19% | Population Healthy Nuclei (%) [4]: 61% and 68% | Population Hoechst High Intensity Objects (%) [4]: 2% and 1% | Population Membrane Permeable-Phenotype (%) [4]: 8% and 6% | Population Mitochondria Different-Phenotype (%) [4]: 3% and 1% | Population Mitotic Cells (%) [4]: 19% and 20% | Population Normal (%) [4]: 97% and 98% | Population Pyknosed Nuclei (%) [4]: 15% and 12% | Population Tubulin-Different-Phenotype (%) [4]: 6% and 2% | Total Cell Count [4]: 234 and 167 | Population Apoptotic (%) [5]: 76% and 84% | Population Fragmented Nuclei (%) [5]: 26% and 19% | Population Healthy Nuclei (%) [5]: 63% and 70% | Population Hoechst High Intensity Objects (%) [5]: 3% and 6% | Population Membrane Permeable-Phenotype (%) [5]: 6% and 5% | Population Mitochondria Different-Phenotype (%) [5]: 3% | Population Mitotic Cells (%) [5]: 23% and 15% | Population Normal (%) [5]: 96% and 93% | Population Pyknosed Nuclei (%) [5]: 9% | Population Tubulin-Different-Phenotype (%) [5]: 3% and 2% | Total Cell Count [5]: 361 and 212 | Population Apoptotic (%) [6]: 90% and 95% | Population Fragmented Nuclei (%) [6]: 20% and 16% | Population Healthy Nuclei (%) [6]: 64% and 70% | Population Hoechst High Intensity Objects (%) [6]: 4% and 3% | Population Membrane Permeable-Phenotype (%) [6]: 9% and 5% | Population Mitochondria Different-Phenotype (%) [6]: 4% and 6% | Population Mitotic Cells (%) [6]: 10% and 4% | Population Normal (%) [6]: 95% and 96% | Population Pyknosed Nuclei (%) [6]: 14% and 13% | Population Tubulin-Different-Phenotype (%) [6]: 6% and 4% | Total Cell Count [6]: 280 and 191
